Series [1] concerns NCI-H1975. Description: Antiproliferative activity against human NCI-H1975 cells harboring EGFR T790M mutant assessed as reduction in cell viability measured after 72 hrs by CCK8 assay. The format is functional, cell-based. As to conditions: NCI-H1975, 72 h. The method in brief:
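H1975 NSCLC cells, which carry EGFR T790M, were used in a cell-based CCK8 antiproliferation assay. IC50 values were reported.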
A general note: Tetrazolium assays rely on reduction of a dye to a coloured formazan, in cell work by metabolically active cells.

Series [2] has as its target Epidermal growth factor receptor (Homo sapiens, UniProt P00533, T790M). Description: Inhibition of EGFR T790M mutant (unknown origin) using Poly (Glu, Tyr)4:1 as substrate by spectrophotometry.
The target of series [3] is T1, 5'-nucleotidase domain-containing protein 1 (Homo sapiens) (UniProt Q5TFE4).
T1 sequence (whole entry): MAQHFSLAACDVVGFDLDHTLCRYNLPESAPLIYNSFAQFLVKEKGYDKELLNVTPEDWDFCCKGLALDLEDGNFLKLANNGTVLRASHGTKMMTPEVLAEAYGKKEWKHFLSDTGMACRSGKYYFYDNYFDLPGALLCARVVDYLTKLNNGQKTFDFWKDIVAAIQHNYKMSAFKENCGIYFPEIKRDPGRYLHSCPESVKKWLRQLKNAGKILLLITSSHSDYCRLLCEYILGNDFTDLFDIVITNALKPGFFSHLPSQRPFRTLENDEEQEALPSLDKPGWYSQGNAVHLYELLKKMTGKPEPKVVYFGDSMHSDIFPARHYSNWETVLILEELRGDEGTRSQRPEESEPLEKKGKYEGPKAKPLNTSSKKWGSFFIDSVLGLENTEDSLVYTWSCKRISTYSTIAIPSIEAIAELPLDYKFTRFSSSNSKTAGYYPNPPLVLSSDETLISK
Description: Thermal stabilization of NT5DC1 in human NCI-H1975 cells assessed as positive shift in melting temperature by CETSA. The format is cell-based. The method in brief: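 Binding was tested by cellular thermal shift assay in H1975 cells exposed to the compounds. NT5DC1 stabilization was read as a shift in melting temperature.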

Series [4] has as its system NCI-H1975. Description: Antiproliferative activity against NT5DC1 knockdown human NCI-H1975 cells assessed as reduction in cell viability incubated for 48 hrs by CCK8 assay. The series is classed as functional, cell-based. The method in brief: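 NT5DC1 was knocked down in H1975 cells with siRNA, with scrambled siRNA as the negative control. Knockdown was checked by Western blot. Cells with or without knockdown were exposed to a range of compound concentrations, and viability was read out against DMSO-treated controls.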

Series [5] in a line: Drug uptake in cytosol of human NCI-H1975 cells assessed as fluorescence signal at 5 uM incubated for 1 hrs by fluorescence microscopy. The series is classed as ADME, subcellular. The method in brief: (§1)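 Live H1975 cells were incubated for 1 h with the 5 μM alkyne probe, with or without parent inhibitor, against DMSO controls. Cells were then fixed, permeabilized, clicked with TAMRA-azide and imaged by fluorescence microscopy, with excitation at 550 nm for the probe channel.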

The nature of series [6]: Drug uptake in nucleus of human NCI-H1975 cells assessed as fluorescence signal at 5 uM incubated for 1 hrs by fluorescence microscopy. As to conditions: nci-h1975, 1 h. The format is ADME, cell-based. The method in brief:
as §1

Series [7] concerns the target Epidermal growth factor receptor (Homo sapiens) (UniProt P00533). Description: Inhibition of EGFR in human NCI-H1975 cells by pull down/Western blot analysis. The series is classed as cell-based. The procedure, abridged: (§2)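 H1975 cells were treated with the probe, and the lysate was clicked to a biotin tag and enriched on streptavidin beads. The pulled-down proteins were then detected by Western blot with antibodies to EGFR and NT5DC1.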
In general terms: A western blot detects proteins with antibodies after separation by electrophoresis.

Series [8] concerns the target T1, 5'-nucleotidase domain-containing protein 1 (Homo sapiens). Description: Inhibition of NT5DC1 in human NCI-H1975 cells by pull down/Western blot analysis. The format is cell-based. The method in brief:
as §2

For series [9] the target is unchanged. Description: Binding affinity to NT5DC1 in human NCI-H1299 cells at 1 uM by Western blot analysis. The format is cell-based. The method in brief:
(§3)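 Live cancer cells were labelled in situ with the 1 μM alkyne probe, clicked to TAMRA-azide and resolved by SDS-PAGE with fluorescence scanning. NT5DC1 expression in each line was measured separately by Western blot.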

The target is the same in series [10]. As to the kind of experiment: Binding affinity to NT5DC1 in human HeLa cells at 1 uM by Western blot analysis. The format is cell-based. The method in brief: as §3
For series [11] the target is unchanged. As to the kind of experiment: Binding affinity to NT5DC1 in human Huh-7 cells at 1 uM by Western blot analysis. The series is classed as cell-based. The procedure, abridged:
as §3

For series [12] the target is unchanged. As to the kind of experiment: Binding affinity to NT5DC1 in human MCF7 cells at 1 uM by Western blot analysis. The format is cell-based. The method in brief:
as §3

The target is the same in series [13]. As to the kind of experiment: Binding affinity to NT5DC1 in human MV4-11 cells at 1 uM by Western blot analysis. The series is classed as cell-based. The procedure, abridged: as §3
Series [14] has as its target Epidermal growth factor receptor (Homo sapiens) (UniProt P00533). Description: Binding affinity to EGFR in human NCI-H1975 cells at 5 uM by pull down/LC-MS/MS analysis. The series is classed as cell-based. The method in brief:
(§4)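 Live H1975 cells were incubated for 1 h with the 5 μM alkyne probe, with or without 5× parent inhibitor as competitor. Cells were lysed and clicked by CuAAC to a biotin-TAMRA-azide tag. Proteins were enriched on streptavidin beads, checked by in-gel fluorescence, trypsin-digested and run on LC-MS/MS with label-free quantification. Hits were kept if log2 enrichment (probe/DMSO) was >3, −log10 p was >2 and probe LFQ intensity was >1 × 10^7.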

Series [15] has as its target Trifunctional enzyme subunit alpha, mitochondrial (Homo sapiens) (UniProt P40939). Description: Binding affinity to HADHA in human NCI-H1975 cells at 5 uM by pull down/LC-MS/MS analysis. The series is classed as cell-based. The method in brief: as §4
Series [16] deals with DNA replication licensing factor MCM2 (Homo sapiens) (UniProt P49736). Description: Binding affinity to MCM2 in human NCI-H1975 cells at 5 uM by pull down/LC-MS/MS analysis. The series is classed as cell-based. The procedure, abridged:
as §4

Series [17] has as its system NCI-H1975. As to the kind of experiment: Binding affinity to MAP4 in human NCI-H1975 cells at 5 uM by pull down/LC-MS/MS analysis. The format is cell-based. The method in brief:
as §4

Series [18] has as its system NCI-H1975. As to the kind of experiment: Binding affinity to RPS19 in human NCI-H1975 cells at 5 uM by pull down/LC-MS/MS analysis. The format is cell-based. The procedure, abridged: as §4
The target in series [19] is T1, 5'-nucleotidase domain-containing protein 1 (Homo sapiens). As to the kind of experiment: Binding affinity to NT5DC1 in human NCI-H1975 cells at 5 uM by pull down/LC-MS/MS analysis. The series is classed as cell-based. The method in brief:
as §4

Series [20] addresses Mitochondrial antiviral-signaling protein (Homo sapiens) (UniProt Q7Z434). As to the kind of experiment: Binding affinity to MAVS in human NCI-H1975 cells at 5 uM by pull down/LC-MS/MS analysis. The series is classed as cell-based. The method in brief:
as §4

Series [21] deals with T1, 5'-nucleotidase domain-containing protein 1 (Homo sapiens). Description: Binding affinity to NT5DC1 in human MDA-MB-453 cells at 1 uM by Western blot analysis.

Results on 4 compounds are retold here after ChEMBL document CHEMBL5034051, “Proteome-wide Identification of Off-Targets of a Potent EGFRL858R/T790M Mutant Inhibitor” (ACS Med Chem Lett, 2022).

Each structure is given as a SMILES string. Calls of active or inactive are those of the source. The rule behind the calls is not given here.

As a reminder, the IC50 is the concentration that gives 50% inhibition.

For the compound `C=CC(=O)Nc1cc(Nc2nccc(-c3cn(C)c4ccccc34)n2)c(OC)cc1N(C)CCN(C)C` [OSIMERTINIB], the IC50 in the series on NCI-H1975 [1] is […].

Sequence of Epidermal growth factor receptor (Homo sapiens) (P00533 whole entry): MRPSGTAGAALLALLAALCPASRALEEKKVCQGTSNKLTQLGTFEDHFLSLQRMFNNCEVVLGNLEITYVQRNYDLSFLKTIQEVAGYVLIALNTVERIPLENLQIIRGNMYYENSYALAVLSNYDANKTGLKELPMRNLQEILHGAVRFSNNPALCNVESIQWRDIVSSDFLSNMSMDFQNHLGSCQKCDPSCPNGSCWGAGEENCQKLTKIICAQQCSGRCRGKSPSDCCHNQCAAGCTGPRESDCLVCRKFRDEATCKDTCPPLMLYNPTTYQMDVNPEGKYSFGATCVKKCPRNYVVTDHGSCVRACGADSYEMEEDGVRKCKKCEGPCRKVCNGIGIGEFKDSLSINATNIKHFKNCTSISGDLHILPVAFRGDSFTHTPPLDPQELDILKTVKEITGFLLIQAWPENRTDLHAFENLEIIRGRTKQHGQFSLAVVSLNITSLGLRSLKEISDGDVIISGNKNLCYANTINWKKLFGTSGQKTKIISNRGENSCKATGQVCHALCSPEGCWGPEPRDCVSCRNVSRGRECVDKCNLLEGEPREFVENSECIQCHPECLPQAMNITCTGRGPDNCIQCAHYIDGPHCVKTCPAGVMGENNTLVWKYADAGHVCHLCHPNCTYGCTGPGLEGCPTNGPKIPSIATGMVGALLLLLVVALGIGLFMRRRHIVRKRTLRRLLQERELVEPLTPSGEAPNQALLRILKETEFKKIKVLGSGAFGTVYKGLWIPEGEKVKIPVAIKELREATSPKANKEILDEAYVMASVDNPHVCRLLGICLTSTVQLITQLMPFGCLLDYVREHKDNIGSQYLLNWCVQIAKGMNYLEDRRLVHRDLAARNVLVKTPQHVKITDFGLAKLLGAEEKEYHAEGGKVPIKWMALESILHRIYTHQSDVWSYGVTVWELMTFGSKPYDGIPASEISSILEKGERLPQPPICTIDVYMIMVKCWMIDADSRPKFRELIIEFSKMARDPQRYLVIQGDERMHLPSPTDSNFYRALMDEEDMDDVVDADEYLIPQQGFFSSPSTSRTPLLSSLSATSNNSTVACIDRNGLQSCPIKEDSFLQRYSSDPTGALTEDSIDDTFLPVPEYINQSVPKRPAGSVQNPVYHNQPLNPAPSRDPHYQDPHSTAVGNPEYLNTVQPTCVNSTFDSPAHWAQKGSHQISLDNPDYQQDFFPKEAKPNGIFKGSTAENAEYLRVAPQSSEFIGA
Sequence of Epidermal growth factor receptor (P00533 25-1210 T790M limits assumed): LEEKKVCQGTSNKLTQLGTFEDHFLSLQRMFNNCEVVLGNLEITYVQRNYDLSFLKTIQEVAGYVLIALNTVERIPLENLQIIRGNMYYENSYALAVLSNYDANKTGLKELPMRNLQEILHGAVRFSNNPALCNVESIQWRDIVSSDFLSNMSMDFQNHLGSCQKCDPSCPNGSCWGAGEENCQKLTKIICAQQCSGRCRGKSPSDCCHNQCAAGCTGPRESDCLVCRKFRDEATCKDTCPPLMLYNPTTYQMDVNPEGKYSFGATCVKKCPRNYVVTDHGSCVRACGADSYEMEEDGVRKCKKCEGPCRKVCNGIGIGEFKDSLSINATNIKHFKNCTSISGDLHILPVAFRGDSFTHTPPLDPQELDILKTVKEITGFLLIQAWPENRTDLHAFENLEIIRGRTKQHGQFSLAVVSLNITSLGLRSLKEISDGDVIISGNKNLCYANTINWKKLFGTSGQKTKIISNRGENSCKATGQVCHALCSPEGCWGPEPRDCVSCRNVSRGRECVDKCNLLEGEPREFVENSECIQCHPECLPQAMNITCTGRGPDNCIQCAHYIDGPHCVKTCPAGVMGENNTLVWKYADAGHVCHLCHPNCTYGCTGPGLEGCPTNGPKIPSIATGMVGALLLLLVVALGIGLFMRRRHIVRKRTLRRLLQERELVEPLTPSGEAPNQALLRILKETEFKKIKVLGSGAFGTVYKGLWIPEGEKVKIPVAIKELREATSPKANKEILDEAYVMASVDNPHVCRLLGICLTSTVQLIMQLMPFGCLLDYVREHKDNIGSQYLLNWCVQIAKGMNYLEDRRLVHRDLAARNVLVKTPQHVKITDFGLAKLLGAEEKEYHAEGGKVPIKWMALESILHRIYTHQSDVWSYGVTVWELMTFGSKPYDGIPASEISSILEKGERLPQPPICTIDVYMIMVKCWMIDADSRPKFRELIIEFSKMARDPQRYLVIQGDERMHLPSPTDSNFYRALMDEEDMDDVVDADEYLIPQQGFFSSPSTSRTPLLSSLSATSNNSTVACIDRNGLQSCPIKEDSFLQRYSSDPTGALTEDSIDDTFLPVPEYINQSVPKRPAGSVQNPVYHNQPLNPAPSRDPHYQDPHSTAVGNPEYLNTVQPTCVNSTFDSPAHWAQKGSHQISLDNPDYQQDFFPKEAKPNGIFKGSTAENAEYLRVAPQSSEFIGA
Sequence of DNA replication licensing factor MCM2 (Homo sapiens) (P49736 whole entry): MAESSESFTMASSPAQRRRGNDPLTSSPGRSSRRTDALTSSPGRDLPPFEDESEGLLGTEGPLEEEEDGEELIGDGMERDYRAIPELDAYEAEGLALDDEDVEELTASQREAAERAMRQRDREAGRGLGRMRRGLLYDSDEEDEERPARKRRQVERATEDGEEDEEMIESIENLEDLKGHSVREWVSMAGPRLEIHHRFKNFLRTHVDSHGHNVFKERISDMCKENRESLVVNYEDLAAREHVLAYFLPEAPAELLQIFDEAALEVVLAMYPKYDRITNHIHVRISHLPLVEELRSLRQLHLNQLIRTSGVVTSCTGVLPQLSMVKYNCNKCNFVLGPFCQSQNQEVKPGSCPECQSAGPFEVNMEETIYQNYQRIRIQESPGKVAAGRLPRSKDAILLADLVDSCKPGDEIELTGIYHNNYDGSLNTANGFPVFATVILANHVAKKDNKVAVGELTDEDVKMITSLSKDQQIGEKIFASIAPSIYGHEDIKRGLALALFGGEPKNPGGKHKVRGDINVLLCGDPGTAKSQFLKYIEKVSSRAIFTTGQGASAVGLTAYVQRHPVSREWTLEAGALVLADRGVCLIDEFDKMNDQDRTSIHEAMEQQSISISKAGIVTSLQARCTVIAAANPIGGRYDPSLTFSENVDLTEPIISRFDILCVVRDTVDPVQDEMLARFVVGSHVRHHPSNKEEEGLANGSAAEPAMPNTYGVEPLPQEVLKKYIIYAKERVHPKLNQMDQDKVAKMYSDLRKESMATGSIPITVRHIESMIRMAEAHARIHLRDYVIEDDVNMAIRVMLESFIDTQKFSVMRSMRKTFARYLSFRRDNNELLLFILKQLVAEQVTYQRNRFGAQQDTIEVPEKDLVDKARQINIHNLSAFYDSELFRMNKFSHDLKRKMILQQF
Sequence of Trifunctional enzyme subunit alpha, mitochondrial (Homo sapiens) (P40939 whole entry): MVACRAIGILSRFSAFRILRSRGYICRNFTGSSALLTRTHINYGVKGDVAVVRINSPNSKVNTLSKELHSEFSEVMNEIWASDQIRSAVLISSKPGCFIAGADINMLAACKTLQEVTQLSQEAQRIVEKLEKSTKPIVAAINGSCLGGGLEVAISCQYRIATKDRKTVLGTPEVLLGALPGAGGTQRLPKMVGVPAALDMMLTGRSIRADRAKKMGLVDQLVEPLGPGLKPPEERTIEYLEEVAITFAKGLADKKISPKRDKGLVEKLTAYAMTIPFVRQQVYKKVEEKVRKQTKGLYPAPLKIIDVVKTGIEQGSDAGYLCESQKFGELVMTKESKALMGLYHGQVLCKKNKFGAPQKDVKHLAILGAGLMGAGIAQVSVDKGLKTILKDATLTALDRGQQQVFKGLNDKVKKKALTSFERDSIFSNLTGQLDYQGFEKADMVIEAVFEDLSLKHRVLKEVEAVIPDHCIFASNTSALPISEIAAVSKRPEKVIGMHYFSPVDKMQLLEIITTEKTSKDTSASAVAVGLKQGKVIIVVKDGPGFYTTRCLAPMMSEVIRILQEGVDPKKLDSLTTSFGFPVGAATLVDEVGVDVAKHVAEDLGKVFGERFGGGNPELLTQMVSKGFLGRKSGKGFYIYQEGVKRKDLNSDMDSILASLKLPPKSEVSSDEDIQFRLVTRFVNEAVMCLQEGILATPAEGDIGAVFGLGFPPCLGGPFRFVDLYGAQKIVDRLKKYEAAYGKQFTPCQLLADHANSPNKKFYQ
Sequence of Mitochondrial antiviral-signaling protein (Homo sapiens) (Q7Z434 whole entry): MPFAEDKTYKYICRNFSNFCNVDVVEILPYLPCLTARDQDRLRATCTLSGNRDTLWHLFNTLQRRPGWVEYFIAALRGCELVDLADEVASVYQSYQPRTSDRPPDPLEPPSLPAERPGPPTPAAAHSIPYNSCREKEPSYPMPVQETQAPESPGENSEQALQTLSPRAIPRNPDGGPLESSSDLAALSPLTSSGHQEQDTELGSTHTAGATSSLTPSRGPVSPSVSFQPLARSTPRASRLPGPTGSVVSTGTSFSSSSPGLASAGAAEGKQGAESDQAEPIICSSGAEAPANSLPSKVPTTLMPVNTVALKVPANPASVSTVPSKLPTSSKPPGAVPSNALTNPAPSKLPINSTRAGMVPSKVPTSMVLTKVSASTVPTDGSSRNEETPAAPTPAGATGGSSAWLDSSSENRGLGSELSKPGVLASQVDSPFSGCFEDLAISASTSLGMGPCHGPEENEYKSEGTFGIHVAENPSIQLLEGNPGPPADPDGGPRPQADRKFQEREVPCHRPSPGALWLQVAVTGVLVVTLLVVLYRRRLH

Regarding `C=CC(=O)Nc1cccc(-n2c(=O)cc(C)c3cnc(Nc4ccc(N5CCN(C)CC5)cc4OC)nc32)c1`, the figures for the IC50 (in [2]; in the series with NCI-H1975 [1]) were 5.27 nM and 130 nM, respectively. Also, the outcome (in series [3]; in the series with NCI-H1975 [4]) was Active.

As for `C#CCN1CCN(c2ccc(Nc3ncc4c(C)cc(=O)n(-c5cccc(NC(=O)C=C)c5)c4n3)c(OC)c2)CC1`, the IC50 stood at 8.04 nM in series [2] and 820 nM in the series with NCI-H1975 [1]. For the same compound, the Drug uptake entry is recorded as “Active” in [5] and “Not Active” in series [6]. Also, the inhibition entry in series [7] and in [8] was “Active” throughout. For the same compound, the result (in series [3]; in the series on NCI-H1975 [4]; in [9]; in series [10]; in series [11]; in series [12]) was Active. Moreover, the outcome (in series [13]; in [14]; in series [15]; in [16]; with NCI-H1975 [17]; with NCI-H1975 [18]) was Active. The result in series [19], in [20] and in [21] was Active.

For `CN(C)C/C=C/C(=O)Nc1cc2c(Nc3ccc(F)c(Cl)c3)ncnc2cc1O[C@H]1CCOC1` [AFATINIB], the IC50 in the series with NCI-H1975 [1] is 370 nM.
